In the library only some 2.3% were active in any assay of this set; here they are far more common.
TRPC4 agonist – activators of mouse TRPC4 channel, primary screen, Fluo4 calcium, HEK293 TRPC4beta/mu-opioid cells; Fluo4 calcium fluorescence; stronger effect = higher value; B-score at 10 µM; AID 2237, 2010; 310,000 tested, 0.49% active; Short transient receptor potential channel 4 (Mus musculus), Q9QUQ5;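 active means B-score above 5 SD of library B-scores, and initial fluorescence ratio not above library mean plus 5 SD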;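 further: positive B-score marks a calcium rise read as TRPC4 activation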
Target sequence (Q9QUQ5 whole entry, looked up): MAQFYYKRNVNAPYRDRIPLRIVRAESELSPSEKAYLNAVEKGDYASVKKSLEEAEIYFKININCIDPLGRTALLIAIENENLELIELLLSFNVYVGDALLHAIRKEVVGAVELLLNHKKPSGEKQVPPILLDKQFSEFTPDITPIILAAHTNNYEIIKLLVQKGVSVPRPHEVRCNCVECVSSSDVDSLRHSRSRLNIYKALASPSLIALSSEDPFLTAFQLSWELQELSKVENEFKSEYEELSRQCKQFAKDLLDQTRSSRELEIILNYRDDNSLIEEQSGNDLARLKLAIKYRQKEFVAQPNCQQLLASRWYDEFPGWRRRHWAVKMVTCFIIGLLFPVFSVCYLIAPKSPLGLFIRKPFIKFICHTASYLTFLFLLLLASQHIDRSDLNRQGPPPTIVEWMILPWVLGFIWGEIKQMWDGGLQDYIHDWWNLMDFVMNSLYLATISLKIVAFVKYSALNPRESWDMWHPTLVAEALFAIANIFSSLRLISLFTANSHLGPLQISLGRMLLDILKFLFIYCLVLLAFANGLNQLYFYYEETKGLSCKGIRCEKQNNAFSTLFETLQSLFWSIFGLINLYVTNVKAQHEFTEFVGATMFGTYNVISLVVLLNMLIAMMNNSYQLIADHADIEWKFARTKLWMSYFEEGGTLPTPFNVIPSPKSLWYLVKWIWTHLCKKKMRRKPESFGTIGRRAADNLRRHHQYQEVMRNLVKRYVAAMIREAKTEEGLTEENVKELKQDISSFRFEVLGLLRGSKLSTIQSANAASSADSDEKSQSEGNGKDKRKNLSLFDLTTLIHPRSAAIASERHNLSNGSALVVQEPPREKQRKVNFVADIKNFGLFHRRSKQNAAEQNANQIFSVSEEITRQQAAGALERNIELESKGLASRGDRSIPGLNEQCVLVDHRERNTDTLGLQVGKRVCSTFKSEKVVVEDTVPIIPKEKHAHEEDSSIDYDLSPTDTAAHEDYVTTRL
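System: HEK293 cells stably co-expressing mouse TRPC4beta and mu-opioid receptor; Schedule: Fluo4 dye loading 45 min at room temperature, 110 s recording; Detection: Fluo4 fluorescence, kinetic; Evaluation: B-scored integrated calcium fluorescence ratio; Controls: buffer (low) and maximal DAMGO (high).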
TRPC4 potent – positive allosteric modulators of TRPC4, primary screen, cell-based, mouse TRPC4beta, HEK293 mu-opioid, Fluo-4 calcium; Short transient receptor potential channel 4 (Mus musculus), Q9QUQ5; B-score at 10 µM; 310,000 tested, 0.42% active; DAMGO EC20, Fluo-4 Ca2+ flux; stronger effect = higher value;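 active means B-score of calcium response area above 5 SD of library B-scores, with initial fluorescence ratio within 5 SD of library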;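 further: B-score of integrated fluorescence ratio over time as area under calcium response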
TRPC4 block – inhibitors of mouse TRPC4 channel, primary screen, Fluo4 calcium, HEK293 TRPC4beta/mu-opioid cells; Short transient receptor potential channel 4 (Mus musculus), Q9QUQ5; DAMGO-evoked Fluo4 calcium flux; stronger effect = lower value; B-score at 10 µM; 300,000 tested, 0.39% active; AID 2247, 2010;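 active means B-score over 3 SD under the library average, no early fluorescence shift, positive overall ratio signal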
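Material: HEK293 cells with stable TRPC4beta plus mu-opioid receptor expression / Probe or stimulus: DAMGO in two steps, submaximal then maximal / Compound: single concentration per test compound / Technique: kinetic Fluo4 fluorescence imaging of calcium influx / Read-out: per-well B score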
TRPC6 inhibitor – mouse TRPC6 channel inhibitors, primary screen, cell-based, HEK293, membrane potential dye; B-score at 10 µM; AID 2553, 2010; 310,000 tested, 1.1% active; ACh-evoked depolarization; stronger effect = lower value; Short transient receptor potential channel 6 (Mus musculus), Q61143;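 active means B-score under library mean minus 3 SD, initial fluorescence not abnormally high, positive integrated signal ratio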;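 further: B-score derived from integrated fluorescence ratio over the kinetic read; more negative B-score means stronger inhibition of depolarization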
TRPC6 activator – mouse TRPC6 channel activators, primary screen, cell-based, HEK293, membrane potential dye; Short transient receptor potential channel 6 (Mus musculus), Q61143; HEK293-TRPC6 membrane potential dye fluorescence; stronger effect = higher value; B-score at 10 µM; 310,000 tested, 0.13% active; AID 2550, 2010;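 active means B-score of the integrated fluorescence ratio above library mean plus 3 SD, and starting fluorescence ratio within library mean plus 5 SD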;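 further: higher score means more depolarization so channel activation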
The depositor's hits bear a star.

What do the screens show for `CCCCCCCOC(=O)C[N+](C)(C)CCOC1CC2CCC1(C)C2(C)C` (configuration not stated)?
TRPC4 agonist: inactive; TRPC4 potent: inactive; TRPC4 block: inactive; TRPC6 inhibitor: inactive; TRPC6 activator: inactive

How did Cc1cc([N+](=O)[O-])nn1Cc1noc(C(=O)NCCc2ccccn2)n1 do in these assays?
TRPC4 agonist: 79*; TRPC4 potent: inactive; TRPC4 block: inactive; TRPC6 inhibitor: inactive; TRPC6 activator: inactive

How did CCCNC(=O)CN1C(=O)c2ccccc2Sc2ncccc21 do in these assays?
TRPC4 agonist: inactive; TRPC4 potent: inactive; TRPC4 block: inactive; TRPC6 inhibitor: inactive; TRPC6 activator: inactive

How did CC(=O)c1ccc(N2CCN(C(=O)C(=O)c3c(C)[nH]c4ccccc34)CC2)cc1 do in these assays?
TRPC4 agonist: inactive; TRPC4 potent: 10*; TRPC4 block: inactive; TRPC6 inhibitor: inactive; TRPC6 activator: inactive

What do the screens show for `CC(C)C[C@@H](COc1ccccc1)N1CCN(Cc2ccccc2)CCC1=O`?
TRPC4 agonist: 52*; TRPC4 potent: inactive; TRPC4 block: inactive; TRPC6 inhibitor: inactive; TRPC6 activator: inactive

How did CCOC(=O)C1(CCOc2ccccc2)CCN(Cc2ccc(C(=O)OC)cc2)CC1 do in these assays?
TRPC4 agonist: inactive; TRPC4 potent: inactive; TRPC4 block: inactive; TRPC6 inhibitor: inactive; TRPC6 activator: inactive

How did CC1CCCN(c2c([N+](=O)[O-])cc(C(=O)O)cc2[N+](=O)[O-])C1 (configuration not stated) do in these assays?
TRPC4 agonist: inactive; TRPC4 potent: inactive; TRPC4 block: -5*; TRPC6 inhibitor: inactive; TRPC6 activator: inactive

Results for O=C1C=C(c2cccc(O)c2)CCC1 ?
TRPC4 agonist: inactive; TRPC4 potent: inactive; TRPC4 block: inactive; TRPC6 inhibitor: inactive; TRPC6 activator: inactive

How did CCN(CCn1cccn1)C(=O)c1cc(COc2ccc(F)cc2Cl)on1 do in these assays?
TRPC4 agonist: inactive; TRPC4 potent: inactive; TRPC4 block: inactive; TRPC6 inhibitor: inactive; TRPC6 activator: inactive

Results for Clc1ccc(CN2C3=NCCN3c3ccccc32)cc1Cl ?
TRPC4 agonist: inactive; TRPC4 potent: inactive; TRPC4 block: -6*; TRPC6 inhibitor: inactive; TRPC6 activator: inactive

Results for CCOCCCn1c(=NC(=O)c2cccnc2)c(C(=O)OCC)cc2c(=O)n3ccccc3nc21 ?
TRPC4 agonist: inactive; TRPC4 potent: inactive; TRPC4 block: inactive; TRPC6 inhibitor: inactive; TRPC6 activator: inactive

Results for Cc1ccc(C)c2[nH]c(=O)c(CN(CC3CCCO3)C(=S)NCc3ccco3)cc12 (configuration not stated) ?
TRPC4 agonist: inactive; TRPC4 potent: inactive; TRPC4 block: -6*; TRPC6 inhibitor: inactive; TRPC6 activator: inactive

What do the screens show for `CC(Oc1ccc(Cl)cc1Cl)c1nc(-c2ccccn2)no1` (configuration not stated)?
TRPC4 agonist: inactive; TRPC4 potent: inactive; TRPC4 block: -6*; TRPC6 inhibitor: inactive; TRPC6 activator: inactive

Results for O=c1c(Cc2ccc(F)cc2)c(O)ccn1CCc1cnc[nH]1 ?
TRPC4 agonist: 108*; TRPC4 potent: inactive; TRPC4 block: inactive; TRPC6 inhibitor: inactive; TRPC6 activator: inactive

How did O=C(Nc1cccc(Cl)c1)c1cnn2cccnc12 do in these assays?
TRPC4 agonist: inactive; TRPC4 potent: 34*; TRPC6 inhibitor: inactive; TRPC6 activator: inactive

What do the screens show for `O=C(NNC(=O)c1ccncc1)Nc1cccc(C(F)(F)F)c1`?
TRPC4 agonist: inactive; TRPC4 potent: inactive; TRPC4 block: inactive; TRPC6 inhibitor: inactive; TRPC6 activator: inactive

What do the screens show for `O=C(Nc1ccccc1)N1CCN(c2nc3ccccc3s2)CC1`?
TRPC4 agonist: 43*; TRPC4 potent: inactive; TRPC4 block: inactive; TRPC6 inhibitor: inactive; TRPC6 activator: inactive

How did CN1CCN(C(=O)C2CC(c3c(F)cccc3Cl)=NO2)CC1 (configuration not stated) do in these assays?
TRPC4 agonist: inactive; TRPC4 potent: inactive; TRPC4 block: inactive; TRPC6 inhibitor: inactive; TRPC6 activator: inactive

What do the screens show for `CCn1c2ccccc2c2cc(NC(=O)CN3CCCC3)ccc21`?
TRPC4 agonist: inactive; TRPC4 potent: 28*; TRPC4 block: inactive; TRPC6 inhibitor: inactive; TRPC6 activator: inactive

What do the screens show for `C=CCc1cccc(CNc2nc3ccccc3n2C(C)C)c1O`?
TRPC4 agonist: inactive; TRPC4 potent: inactive; TRPC4 block: inactive; TRPC6 inhibitor: inactive; TRPC6 activator: inactive

How did CN(C)CCCN(C(=O)c1ccc(S(=O)(=O)N(C)Cc2ccccc2)cc1)c1nc2cc3c(cc2s1)OCO3 do in these assays?
TRPC4 agonist: 48*; TRPC4 potent: inactive; TRPC4 block: inactive; TRPC6 inhibitor: inactive; TRPC6 activator: inactive

What do the screens show for `Cc1c(N(C)S(=O)(=O)c2cc(C(=O)Nc3ccccn3)ccc2Cl)c(=O)n(-c2ccccc2)n1C`?
TRPC4 agonist: inactive; TRPC4 potent: inactive; TRPC4 block: -5*; TRPC6 inhibitor: inactive; TRPC6 activator: inactive

How did CC1CCCC(C)N1c1nnc(N)s1 (configuration not stated) do in these assays?
TRPC4 agonist: inactive; TRPC4 potent: inactive; TRPC4 block: inactive; TRPC6 inhibitor: inactive; TRPC6 activator: inactive

What do the screens show for `CC(=O)Nc1cccn(Cc2c(Cl)cccc2Cl)c1=O`?
TRPC4 agonist: inactive; TRPC4 potent: inactive; TRPC4 block: inactive; TRPC6 inhibitor: inactive; TRPC6 activator: inactive

Results for CCN1C(=O)/C(=C\N2CCCc3ccccc32)SC1=S ?
TRPC4 agonist: inactive; TRPC4 potent: 20*; TRPC4 block: inactive; TRPC6 inhibitor: inactive; TRPC6 activator: inactive

How did CC(C)CCOc1ccc(C(=O)NCC(c2ccco2)N(C)C)cc1 (configuration not stated) do in these assays?
TRPC4 agonist: inactive; TRPC4 potent: inactive; TRPC4 block: -7*; TRPC6 inhibitor: inactive; TRPC6 activator: inactive

Results for CCOC(=O)c1nnc(-c2ccccc2)nc1NCc1ccccc1 ?
TRPC4 agonist: inactive; TRPC4 potent: inactive; TRPC4 block: inactive; TRPC6 inhibitor: inactive; TRPC6 activator: inactive

Results for Cc1nc(NCCc2ccccc2)sc1C(=O)N(C)C ?
TRPC4 agonist: inactive; TRPC4 potent: inactive; TRPC4 block: inactive; TRPC6 inhibitor: inactive; TRPC6 activator: inactive

From PubChem
